Source: ChEMBL document CHEMBL1121982 (J Med Chem, 1982)

Tests used:
[1] = Ki ratio measured as inhibitory effect against delta and mu opioid receptors
Mu-type opioid receptor [2] = molecular target: T1, Mu-type opioid receptor (Cavia porcellus, UniProt P97266); experiment: Inhibitory potency against Opioid receptor mu 1 in the guinea pig ileum assay; type: functional, tissue-based
Summary of the method: (§1)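 Guinea pig ileum bioassay. Twitch-height reduction at several doses gave log dose-response curves.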

[3] = IC50 ratio measured as inhibitory potencies in mouse vas deferens and guinea pig ileum assays; type: functional
[4] = molecular target: Delta-type opioid receptor (Mus musculus) (UniProt P32300); experiment: […] in mouse vas deferens assay for Opioid receptor delta 1; type: functional
Summary of the method: (§2)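 Ke for naloxone as antagonist in the isolated tissue assay. It was derived from the ratio of agonist IC50 values measured with and without a fixed naloxone concentration.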

Mu-type opioid receptor [5] = molecular target: T2, Mu-type opioid receptor (Rattus norvegicus, UniProt P33535); experiment: Inhibition of binding of [3H]naloxone to Opioid receptor mu 1 in the rat brain homogenate; type: tissue-based
[6] = molecular target: T3, Delta-type opioid receptor (Rattus norvegicus, UniProt P33533); experiment: Inhibition of binding of [3H][D-Ala2,D-Leu5]enkephalin to Opioid receptor delta 1 in the rat brain homogenate; type: tissue-based
[7] = molecular target: T4, Delta-type opioid receptor (Mus musculus, UniProt P32300); experiment: Inhibitory potency against Opioid receptor delta 1 in the mouse vas deferens assay; type: functional, tissue-based
Summary of the method: (§3)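 Vasa deferentia were taken from adult male Swiss Webster albino mice (30-50 g) killed by cervical dislocation. Fat, connective tissue and the blood vessel were removed and semen was expressed. Contractions were recorded with a force transducer, and twitch-height reduction at several doses gave log dose-response curves.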

[8] = molecular target: Mu-type opioid receptor (Cavia porcellus) (UniProt P97266); experiment: Sensitivity to naloxone against Opioid receptor mu 1 in the guinea pig ileum assay; type: functional, tissue-based; summary of the method: as §2
[9] = molecular target: T3, Delta-type opioid receptor; experiment: Inhibition of [3H][D-Ala2,D-Leu5]enkephalin binding to Opioid receptor delta 1 in the rat brain homogenate; type: tissue-based
[10] = molecular target: Delta-type opioid receptor (Rattus norvegicus) (UniProt P33533); experiment: (§4) Ki ratio measured as the inhibitory effect against delta/mu receptor.
Mu-type opioid receptor [11] = molecular target: Mu-type opioid receptor (Mus musculus, UniProt P42866); experiment: Inhibitory potency against Opioid receptor mu 1 in mouse vas deferens assay; type: functional, tissue-based; summary of the method: as §3
[12] = molecular target: T4, Delta-type opioid receptor; experiment: Inhibitory potency against Opioid receptor delta 1 in mouse vas deferens assay; type: functional, tissue-based; summary of the method: as §3
[13] = molecular target: Delta-type opioid receptor (Mus musculus) (UniProt P32300); experiment: IC50 ratio measured as the inhibitory potencies of MVD/GPI.
[14] = molecular target: Delta-type opioid receptor (Mus musculus) (UniProt P32300); experiment: as §4
[15] = molecular target: Mu-type opioid receptor (Cavia porcellus) (UniProt P97266); experiment: Sensitivity to naloxone against mu receptor in guinea pig ileum assay; type: functional, tissue-based; summary of the method: as §2
Mu-type opioid receptor [16] = molecular target: T2, Mu-type opioid receptor; experiment: Inhibition of [3H]-naloxone binding to mu receptor in rat brain homogenate; type: tissue-based
Mu-type opioid receptor [17] = molecular target: T1, Mu-type opioid receptor; experiment: Inhibitory potency against mu receptor in guinea pig ileum assay; type: functional, tissue-based; summary of the method: as §1
Mu-type opioid receptor [18] = molecular target: T2, Mu-type opioid receptor; experiment: Inhibition of [3H]naloxone binding to Opioid receptor mu 1 in rat brain homogenate; type: tissue-based
[19] = molecular target: T3, Delta-type opioid receptor; experiment: Inhibition of binding of [3H][D-Ala2,D-Leu5]enkephalin to delta receptor in the rat brain homogenate; type: tissue-based

Chain of Mu-type opioid receptor (Cavia porcellus) (P97266 whole entry): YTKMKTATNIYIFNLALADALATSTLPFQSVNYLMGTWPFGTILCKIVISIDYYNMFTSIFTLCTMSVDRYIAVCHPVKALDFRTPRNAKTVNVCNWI
T1 sequence (P97266 whole entry): as above
T4 sequence (P32300 whole entry): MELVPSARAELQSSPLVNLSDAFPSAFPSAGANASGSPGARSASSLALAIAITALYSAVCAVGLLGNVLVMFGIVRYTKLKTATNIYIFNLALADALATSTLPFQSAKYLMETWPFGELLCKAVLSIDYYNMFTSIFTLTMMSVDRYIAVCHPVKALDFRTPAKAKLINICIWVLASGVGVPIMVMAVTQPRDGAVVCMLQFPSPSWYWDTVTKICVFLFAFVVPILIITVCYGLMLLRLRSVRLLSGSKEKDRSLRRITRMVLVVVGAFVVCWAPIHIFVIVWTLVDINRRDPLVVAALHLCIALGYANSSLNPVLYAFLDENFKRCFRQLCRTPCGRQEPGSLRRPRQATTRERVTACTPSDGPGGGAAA
Chain of Delta-type opioid receptor (Mus musculus) (P32300 whole entry): as above
T2 sequence (P33535 whole entry): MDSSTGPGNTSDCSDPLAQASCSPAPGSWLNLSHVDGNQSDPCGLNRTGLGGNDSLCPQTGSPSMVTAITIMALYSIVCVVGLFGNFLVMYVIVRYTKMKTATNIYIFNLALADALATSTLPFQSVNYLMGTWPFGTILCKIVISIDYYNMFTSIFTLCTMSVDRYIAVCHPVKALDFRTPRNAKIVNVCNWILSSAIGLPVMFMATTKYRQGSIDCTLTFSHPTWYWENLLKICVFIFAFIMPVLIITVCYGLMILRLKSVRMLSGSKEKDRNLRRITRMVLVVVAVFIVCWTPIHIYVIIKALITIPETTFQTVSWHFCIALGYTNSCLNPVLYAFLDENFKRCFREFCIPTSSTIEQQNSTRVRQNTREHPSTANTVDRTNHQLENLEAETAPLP
T3 sequence (P33533 whole entry): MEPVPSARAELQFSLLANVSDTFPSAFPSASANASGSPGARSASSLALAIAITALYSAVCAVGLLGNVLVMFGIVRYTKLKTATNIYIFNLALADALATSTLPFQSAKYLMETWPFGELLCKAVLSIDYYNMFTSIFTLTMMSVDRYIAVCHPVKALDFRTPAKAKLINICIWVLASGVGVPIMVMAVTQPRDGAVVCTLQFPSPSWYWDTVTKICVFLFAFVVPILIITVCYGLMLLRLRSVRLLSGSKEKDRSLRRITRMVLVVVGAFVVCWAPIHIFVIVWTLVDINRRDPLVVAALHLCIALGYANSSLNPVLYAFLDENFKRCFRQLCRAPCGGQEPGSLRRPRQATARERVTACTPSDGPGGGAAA
Chain of Delta-type opioid receptor (Rattus norvegicus) (P33533 whole entry): as above
Chain of Mu-type opioid receptor (Mus musculus, UniProt P42866) (P42866 whole entry): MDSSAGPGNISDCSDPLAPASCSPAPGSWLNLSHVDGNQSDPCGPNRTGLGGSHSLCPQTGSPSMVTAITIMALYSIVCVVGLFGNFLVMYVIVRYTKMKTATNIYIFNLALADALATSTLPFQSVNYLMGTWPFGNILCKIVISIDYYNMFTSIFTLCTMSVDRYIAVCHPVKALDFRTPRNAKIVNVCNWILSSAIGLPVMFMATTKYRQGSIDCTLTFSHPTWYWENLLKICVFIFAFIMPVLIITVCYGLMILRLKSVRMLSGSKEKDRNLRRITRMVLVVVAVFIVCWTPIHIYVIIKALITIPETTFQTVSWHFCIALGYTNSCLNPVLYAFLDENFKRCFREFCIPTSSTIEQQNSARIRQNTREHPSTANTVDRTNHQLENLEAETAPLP

SMILES	Ratio [1]	IC50 (Mu-type opioid receptor [2])	Ratio [3]	Ke [4]	IC50 (Mu-type opioid receptor [5])	Ki (Mu-type opioid receptor [5])	IC50 [6]	IC50 [7]	Ke [8]	Ki [9]	other results
CC(=O)O.CC(C)C[C@H]1NC(=O)[C@H](Cc2ccccc2)NC(=O)CNC(=O)[C@H](NC(=O)[C@@H](N)Cc2ccc(O)cc2)CCCCNC1=O	4.59	0.00239 µM	7.32	2.37 nM	0.00851 µM	0.00473 µM	0.0478 µM	0.0175 µM	0.553 nM	0.0217 µM	
CC(=O)O.CCCC[C@@H](NC(=O)[C@@H](N)Cc1ccc(O)cc1)C(=O)NCC(=O)N[C@@H](Cc1ccccc1)C(=O)N[C@@H](CC(C)C)C(N)=O		0.0246 µM	1.02	3.19 nM	0.00408 µM	0.00227 µM	0.00957 µM	0.0252 µM	0.729 nM	0.00435 µM	Ratio [10]: 1.92
CC(=O)O.N[C@@H](Cc1ccc(O)cc1)C(=O)N[C@@H]1CCCCNC(=O)[C@H](Cc2ccccc2)NC(=O)CNC1=O	14.4	0.00709 µM	4.77	0.606 nM	0.00558 µM	0.0031 µM	0.0983 µM	0.0338 µM	0.875 nM		Ki [6]: 0.0447 µM
CC(C)C[C@@H]1NC(=O)[C@@H](Cc2ccccc2)NC(=O)CNC(=O)[C@H](NC(=O)[C@@H](N)Cc2ccc(O)cc2)CCNC1=O	8.33			0.576 nM					0.122 nM		
CN1CC[C@]23CCCC[C@H]2[C@H]1Cc1ccc(O)cc13 [LEVORPHANOL]		0.017 µM	16.4	0.587 nM					0.127 nM		IC50 (Mu-type opioid receptor [11]): 0.278 µM
CC(=O)O.CC[C@@H](NC(=O)[C@@H](N)Cc1ccc(O)cc1)C(=O)NCC(=O)N[C@@H](Cc1ccccc1)C(=O)N[C@@H](CC(C)C)C(N)=O		0.0287 µM	1.59	1.5 nM	0.0101 µM	0.00561 µM	0.00894 µM		0.181 nM	0.00406 µM	IC50 [12]: 0.0456 µM; Ratio [10]: 0.72
CC(=O)O.CC(C)C[C@@H]1NC(=O)[C@H](Cc2ccccc2)NC(=O)CNC(=O)[C@H](NC(=O)[C@@H](N)Cc2ccc(O)cc2)CCNC1=O			5.77								
CC(=O)O.CCC[C@@H](NC(=O)[C@@H](N)Cc1ccc(O)cc1)C(=O)NCC(=O)N[C@@H](Cc1ccccc1)C(=O)N[C@@H](CC(C)C)C(N)=O		0.0232 µM	0.905	3.52 nM	0.00589 µM	0.00327 µM	0.00681 µM	0.021 µM	0.227 nM	0.0031 µM	Ratio [10]: 0.95
CC(C)C[C@@H]1NC(=O)[C@H](Cc2ccccc2)NC(=O)CNC(=O)[C@H](NC(=O)[C@@H](N)Cc2ccc(O)cc2)CCCCNC1=O		0.0048 µM		0.36 nM	0.0224 µM	0.0124 µM	0.0322 µM		0.416 nM	0.0146 µM	IC50 [12]: 0.141 µM; Ratio [13]: 29.4; Ratio [14]: 1.18
CC(C)C[C@@H]1NC(=O)[C@H](Cc2ccccc2)NC(=O)CNC(=O)[C@H](NC(=O)[C@@H](N)Cc2ccc(O)cc2)CCCNC1=O		0.048 µM		0.216 nM		0.0314 µM	0.221 µM			0.1 µM	Ke [15]: 0.671 nM; Ratio [13]: 9.9; IC50 (Mu-type opioid receptor [16]): 0.0566 µM; Ratio [14]: 3.18
CC(C)C[C@@H]1NC(=O)[C@H](Cc2ccccc2)NC(=O)CNC(=O)[C@H](NC(=O)[C@@H](N)Cc2ccc(O)cc2)CCNC1=O		0.0141 µM			0.0249 µM	0.0138 µM	0.253 µM	0.0814 µM		0.115 µM	
CC(C)C[C@H](NC(=O)[C@H](Cc1ccccc1)NC(=O)CNC(=O)[C@@H](C)NC(=O)[C@@H](N)Cc1ccc(O)cc1)C(N)=O				2.36 nM				0.00826 µM	0.401 nM		IC50 (Mu-type opioid receptor [17]): 0.00763 µM
CC(=O)O.CC(C)C[C@@H]1NC(=O)[C@H](Cc2ccccc2)NC(=O)CNC(=O)[C@H](NC(=O)[C@@H](N)Cc2ccc(O)cc2)CNC1=O	1.01	0.0234 µM	3.12	0.387 nM	0.0958 µM			0.0731 µM	0.275 nM	0.0536 µM	Ki (Mu-type opioid receptor [18]): 0.0532 µM; IC50 [19]: 0.118 µM
